Like-named read-outs stand apart in the source and are kept apart here. Some results are limits rather than exact numbers.

The test system of data set [1] is human HT-29 colon tumor xenograft. Nature of the data set: HT-29 colon tumor xenograft, treatment of established tumors. Type of data set: in vivo, mice. The following applies: for median number of days to reach a tumor weight of 2,000 mg: control 42.8 days; for median number of days to reach a tumor weight of 3,000 mg: control 52.2 days.
A further data set deals with T1, purified ovine COX-2 (Ovis aries, UniProt P79208).
T1 sequence (P79208 17-603): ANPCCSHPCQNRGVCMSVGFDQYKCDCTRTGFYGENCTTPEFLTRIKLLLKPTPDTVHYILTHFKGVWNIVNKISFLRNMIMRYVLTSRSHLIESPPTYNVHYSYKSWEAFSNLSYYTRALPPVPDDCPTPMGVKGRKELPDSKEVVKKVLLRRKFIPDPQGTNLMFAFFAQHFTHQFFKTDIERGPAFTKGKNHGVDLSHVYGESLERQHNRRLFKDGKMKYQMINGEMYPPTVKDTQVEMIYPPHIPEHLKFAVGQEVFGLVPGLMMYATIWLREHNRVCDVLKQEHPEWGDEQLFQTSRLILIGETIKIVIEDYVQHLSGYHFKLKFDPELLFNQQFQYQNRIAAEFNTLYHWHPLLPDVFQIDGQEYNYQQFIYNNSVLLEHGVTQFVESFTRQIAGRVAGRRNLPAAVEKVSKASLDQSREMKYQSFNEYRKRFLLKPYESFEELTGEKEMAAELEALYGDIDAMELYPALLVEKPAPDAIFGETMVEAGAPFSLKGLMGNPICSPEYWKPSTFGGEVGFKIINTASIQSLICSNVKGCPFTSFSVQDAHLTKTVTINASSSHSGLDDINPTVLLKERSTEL
Nature of the data set: COX-2 colorimetric enzyme assay with purified isozyme. The format is biochemical.

The next data set has as its target T2, purified ovine COX-1 (Ovis aries, UniProt P05979).
T2 sequence (P05979 25-600): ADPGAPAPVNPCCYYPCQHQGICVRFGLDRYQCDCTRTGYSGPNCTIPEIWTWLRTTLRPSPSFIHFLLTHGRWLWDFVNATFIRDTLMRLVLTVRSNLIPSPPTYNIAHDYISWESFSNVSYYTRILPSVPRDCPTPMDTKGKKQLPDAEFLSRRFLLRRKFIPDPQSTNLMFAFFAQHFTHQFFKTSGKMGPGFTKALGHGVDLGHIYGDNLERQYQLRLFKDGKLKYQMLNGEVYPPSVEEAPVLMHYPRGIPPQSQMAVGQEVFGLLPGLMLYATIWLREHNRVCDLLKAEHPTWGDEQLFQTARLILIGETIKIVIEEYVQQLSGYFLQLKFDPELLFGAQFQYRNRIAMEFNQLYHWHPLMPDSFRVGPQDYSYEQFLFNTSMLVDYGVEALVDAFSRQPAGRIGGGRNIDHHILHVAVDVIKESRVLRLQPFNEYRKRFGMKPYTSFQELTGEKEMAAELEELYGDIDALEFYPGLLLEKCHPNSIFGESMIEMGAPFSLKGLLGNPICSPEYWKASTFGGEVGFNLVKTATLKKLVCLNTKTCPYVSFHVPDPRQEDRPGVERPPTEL
Nature of the data set: COX-1 colorimetric enzyme assay with purified isozyme. The format is biochemical.

Data set [2] relates to HT-29 colon tumor cells. Nature of the data set: TUNEL apoptosis assay. The format is cell-based, human. The following applies: 24 hours, vehicle 2.3%. In short, it runs like this:
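HT-29 cells were seeded at 2 × 10^6 per 10 cm dish and grown 48 h. Medium was then replaced with test compound or vehicle for 24 h. Cells were fixed in 4% formalin on ice for 15 min. Strand breaks were labelled with BrdUrd, detected with anti-BrdUrd Alexa Fluor 488, and nuclei stained with propidium iodide. TUNEL-positive percentage was read by flow cytometry (≥10,000 events). Mean ± SE.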

Data set [3] has as its system HT-29 colon tumor cells. Nature of the data set: Growth assay. The format is cell-based, human. Particulars: for continuous treatment required to reach maximum potency of growth inhibition: HT-29 time course. In short, it runs like this: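 HT-29 cells were grown in RPMI 1640 with 5% FBS at 37°C under 5% CO2, using only cultures with >95% viability. Cells were seeded at 5,000/well, left 16 h, then treated continuously for 72 h at 37°C. Viable cell number was read as ATP luminescence (CellTiterGlo). A time course experiment used the same read-out. Mean, SE shown.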

Data set [4] has as its system caspases 3 and 7 activity in HT-29 colon tumor cells. In words: Caspase-Glo 3/7 apoptosis assay. The format is cell-based, human. Particulars: HT-29, 25 µmol/L. In short, it runs like this:
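HT-29 cells were seeded at 10,000/well and grown 18–24 h before treatment. Treatment lasted 2–8 h: time course at 25 µmol/L, and dose-response at 5 h exposure. Caspase 3/7 activity was read as luminescence from substrate cleavage (Caspase-Glo 3/7).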

Data set [5] in a line: Pharmacokinetic study, plasma levels after single gastric gavage. The format is in vivo, mice. Particulars: for plasma level: mice, ± SD.
Data set [6] concerns HT-29 colon tumor cells. In words: Proliferation assay. Type of data set: cell-based, human. The following applies: read-out: IC50 to inhibit DNA synthesis (3H-thymidine incorporation); HT-29, 72 h of treatment.
In another data set the test system is NCr-nu/nu mice. The format is in vivo.
The test system of data set [7] is human HT-29 colon tumor xenograft. In words: HT-29 colon tumor xenograft, treatment from day of tumor implantation. The format is in vivo.
[8] abbreviates: read-out: COX-1 IC50, purified COX-1 isozyme, arachidonic acid, 25°C, 5 min.
[9] abbreviates: read-out: COX-2 IC50, purified COX-2 isozyme, arachidonic acid, 25°C, 5 min.
Setting [10] is: 250 mg/kg twice daily gastric gavage, 55 days.
The mark [11] stands for this setting: purified COX-1 isozyme, arachidonic acid, 25°C, 5 min.
The mark [12] stands for this setting: purified COX-2 isozyme, arachidonic acid, 25°C, 5 min.

For the compound `CCc1c2c(nc3ccc(OC(=O)N4CCC(N5CCCCC5)CC4)cc13)-c1cc3c(c(=O)n1C2)COC(=O)[C@]3(O)CC.Cl` [Camptosar, irinotecan HCl], in data set [1], the “median number of days to reach a tumor weight of 2,000 mg” value is 48.2 days and the “median number of days to reach a tumor weight of 3,000 mg” value was 58.7 days.

On purified ovine COX-2, `CS(=O)(=O)c1ccc(C2=C(c3ccccc3)C(=O)OC2)cc1` [Rofecoxib] had an IC50 of 2.7 µM.

For `CSc1ccc(/C=C2/C(C)=C(CC(=O)O)c3cc(F)ccc32)cc1` [SS, sulindac sulfide], on purified ovine COX-1, the IC50 came to 1.8 µM. The “percentage of apoptotic cells (TUNEL)” value in the data set with HT-29 colon tumor cells [2] (HT-29, 100 µmol/L) stood at 7.1%; in the data set on HT-29 colon tumor cells [2] (HT-29, 200 µmol/L) it was 49.9%. For the same compound, the “continuous treatment required to reach maximum potency of growth inhibition” value with HT-29 colon tumor cells [3] is reported as ~ 2 days.

For `CSc1ccc(/C=C2/C(C)=C(CC(=O)NCCN(C)C)c3cc(F)ccc32)cc1` [SSA], the IC50 at purified ovine COX-1 (setting [8]) was more than 300 µM; at purified ovine COX-2 (setting [9]), 164 µM; in the data set with HT-29 colon tumor cells [6], 1.2 µM. In addition, the “optimum treatment time for caspase induction” value in [4] is ~ 4 hours. In [5] (mouse, in vivo, po, 200 mg/kg), this compound had a plasma half-life of 9.9 h. Moreover, in the data set on NCr-nu/nu mice (mouse, in vivo), the tolerated dosage result is on record as “up to 300 mg/kg”. Besides, the “percentage of apoptotic cells (TUNEL)” value in the data set on HT-29 colon tumor cells [2] (HT-29, 10 µmol/L) is listed as 3.6%; in the data set with HT-29 colon tumor cells [2] (HT-29, 25 µmol/L), 10.2%; with HT-29 colon tumor cells [2] (HT-29, 50 µmol/L), 91.8%. For the same compound, the “median number of days to reach a tumor weight of 2,000 mg” value in data set [1] worked out at 40.8 days. Besides, the “median number of days to reach a tumor weight of 3,000 mg” value in data set [1] was determined as 53.2 days. The “increase in potency compared with SS (growth inhibition)” value with HT-29 colon tumor cells [3] (HT-29 cell line) is on record as approximately 40 fold. Besides, in the data set with HT-29 colon tumor cells [3], the “continuous treatment required to reach maximum potency of growth inhibition” value is on record as ~ 2 days. Further, the “mean body weight loss averaged over the duration of treatment” value in [7] (setting [10]) worked out at 1.1%. The “mean body weight loss on any given day” value in data set [7] (setting [10]) was not above 6%. Besides, in data set [7] (day 55, 250 mg/kg twice daily, control 2,534 mg), the mean tumor weight is given as 1,141 mg.

`CC1=C(CC(=O)O)c2cc(F)ccc2/C1=C\c1ccc(S(C)(=O)=O)cc1` [Sulindac sulfone, sulindac sulfone]: the IC50 on purified ovine COX-1 and against purified ovine COX-2 was more than 300 µM throughout. Further, the “COX-1 IC50” value at purified ovine COX-1 (setting [11]) was “lack both COX-1 and COX-2 inhibitory activity”. Moreover, the “COX-2 IC50” value at purified ovine COX-2 (setting [12]) is “lack both COX-1 and COX-2 inhibitory activity”.

For `CC1=C(CC(=O)O)c2cc(F)ccc2/C1=C\c1ccc([S+](C)[O-])cc1` (stereo not drawn) [Sulindac sulfoxide, sulindac], the “COX-1 IC50” value at purified ovine COX-1 (setting [11]) is “lack both COX-1 and COX-2 inhibitory activity”. The IC50 is more than 300 µM on purified ovine COX-1 (setting [8]), more than 300 µM at purified ovine COX-2 (setting [9]) and 222 µM with HT-29 colon tumor cells [6]. Moreover, the “COX-2 IC50” value at purified ovine COX-2 (setting [12]) was “lack both COX-1 and COX-2 inhibitory activity”. Also, the plasma level is 50 ± 40 nM in data set [5] (1 h post gastric gavage of SSA (200 mg/kg)); 60 ± 10 nM in data set [5] (2 h post gastric gavage of SSA (200 mg/kg)); 50 ± 10 nM in [5] (4 h post gastric gavage of SSA (200 mg/kg)); 50 ± 14 nM in data set [5] (8 h post gastric gavage of SSA (200 mg/kg)); “BLD” in data set [5] (16 h post gastric gavage of SSA (200 mg/kg)); “BLD” in [5] (24 h post gastric gavage of SSA (200 mg/kg)). For the same compound, the tolerated dosage in the data set on NCr-nu/nu mice (mice, once daily gastric gavage, 20 days of treatment) is given as not above 50 mg/kg.

The values are drawn from PMC3227417 (Cancer prevention research (Philadelphia, Pa.), 2009).
